Laboratory results: ChEMBL document CHEMBL4196230, “Design, Synthesis, and Blood-Brain Barrier Transport Study of Pyrilamine Derivatives as Histone Deacetylase Inhibitors” (ACS Med Chem Lett, 2018)

Tests used:
[1] = molecular target: T1, Protein deacetylase HDAC6 (Mus musculus) (UniProt Q9Z2V5); assay: Inhibition of mouse HDAC6 expressed in 293T cells at 100 uM using Ac-KGLGK(Ac)-MCA as substrate measured after 30 mins by fluorescence assay relative to control
T1 sequence (whole entry): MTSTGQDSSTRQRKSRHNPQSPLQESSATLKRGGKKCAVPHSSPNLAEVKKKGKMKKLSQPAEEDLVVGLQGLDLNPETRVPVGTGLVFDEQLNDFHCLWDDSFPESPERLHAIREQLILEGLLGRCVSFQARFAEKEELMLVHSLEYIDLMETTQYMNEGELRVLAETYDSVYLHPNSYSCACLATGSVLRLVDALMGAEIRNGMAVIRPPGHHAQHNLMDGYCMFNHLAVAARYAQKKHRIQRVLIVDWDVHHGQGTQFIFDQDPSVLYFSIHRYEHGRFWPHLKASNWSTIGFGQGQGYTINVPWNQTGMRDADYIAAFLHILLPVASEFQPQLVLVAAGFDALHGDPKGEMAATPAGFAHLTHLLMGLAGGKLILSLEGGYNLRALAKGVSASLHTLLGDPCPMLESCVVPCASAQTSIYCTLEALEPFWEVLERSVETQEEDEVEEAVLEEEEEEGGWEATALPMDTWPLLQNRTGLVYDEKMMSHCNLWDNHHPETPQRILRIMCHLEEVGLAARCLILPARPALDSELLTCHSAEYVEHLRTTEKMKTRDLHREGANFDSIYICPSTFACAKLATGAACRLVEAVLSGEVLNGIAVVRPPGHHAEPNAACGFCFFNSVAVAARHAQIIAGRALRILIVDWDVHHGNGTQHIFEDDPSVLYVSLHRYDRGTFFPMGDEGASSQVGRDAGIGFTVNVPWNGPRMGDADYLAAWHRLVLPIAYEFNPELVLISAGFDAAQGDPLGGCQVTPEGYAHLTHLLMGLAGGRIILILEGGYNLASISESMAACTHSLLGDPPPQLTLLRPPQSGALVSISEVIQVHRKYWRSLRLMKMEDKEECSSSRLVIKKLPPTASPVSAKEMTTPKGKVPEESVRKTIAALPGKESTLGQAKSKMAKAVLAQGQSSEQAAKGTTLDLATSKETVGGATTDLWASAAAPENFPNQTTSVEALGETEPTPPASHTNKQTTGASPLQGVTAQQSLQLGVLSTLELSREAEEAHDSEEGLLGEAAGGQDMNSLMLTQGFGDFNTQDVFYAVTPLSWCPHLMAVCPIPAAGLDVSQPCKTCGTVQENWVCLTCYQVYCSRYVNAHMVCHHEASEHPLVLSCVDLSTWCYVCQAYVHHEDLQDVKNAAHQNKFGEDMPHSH

[2] = molecular target: Histone deacetylase 4 (Homo sapiens) (UniProt P56524); assay: Inhibition of N-terminal GST tagged/C-terminal His tagged human recombinant HDAC4 (627 to 1084 residues) expressed in baculovirus infected insect cells at 30 uM using HDAC class 2a substrate measured after 30 mins by fluorescence assay relative to control
Histone deacetylase 4 (Homo sapiens), sequence (P56524 whole entry, the tested form may be a part): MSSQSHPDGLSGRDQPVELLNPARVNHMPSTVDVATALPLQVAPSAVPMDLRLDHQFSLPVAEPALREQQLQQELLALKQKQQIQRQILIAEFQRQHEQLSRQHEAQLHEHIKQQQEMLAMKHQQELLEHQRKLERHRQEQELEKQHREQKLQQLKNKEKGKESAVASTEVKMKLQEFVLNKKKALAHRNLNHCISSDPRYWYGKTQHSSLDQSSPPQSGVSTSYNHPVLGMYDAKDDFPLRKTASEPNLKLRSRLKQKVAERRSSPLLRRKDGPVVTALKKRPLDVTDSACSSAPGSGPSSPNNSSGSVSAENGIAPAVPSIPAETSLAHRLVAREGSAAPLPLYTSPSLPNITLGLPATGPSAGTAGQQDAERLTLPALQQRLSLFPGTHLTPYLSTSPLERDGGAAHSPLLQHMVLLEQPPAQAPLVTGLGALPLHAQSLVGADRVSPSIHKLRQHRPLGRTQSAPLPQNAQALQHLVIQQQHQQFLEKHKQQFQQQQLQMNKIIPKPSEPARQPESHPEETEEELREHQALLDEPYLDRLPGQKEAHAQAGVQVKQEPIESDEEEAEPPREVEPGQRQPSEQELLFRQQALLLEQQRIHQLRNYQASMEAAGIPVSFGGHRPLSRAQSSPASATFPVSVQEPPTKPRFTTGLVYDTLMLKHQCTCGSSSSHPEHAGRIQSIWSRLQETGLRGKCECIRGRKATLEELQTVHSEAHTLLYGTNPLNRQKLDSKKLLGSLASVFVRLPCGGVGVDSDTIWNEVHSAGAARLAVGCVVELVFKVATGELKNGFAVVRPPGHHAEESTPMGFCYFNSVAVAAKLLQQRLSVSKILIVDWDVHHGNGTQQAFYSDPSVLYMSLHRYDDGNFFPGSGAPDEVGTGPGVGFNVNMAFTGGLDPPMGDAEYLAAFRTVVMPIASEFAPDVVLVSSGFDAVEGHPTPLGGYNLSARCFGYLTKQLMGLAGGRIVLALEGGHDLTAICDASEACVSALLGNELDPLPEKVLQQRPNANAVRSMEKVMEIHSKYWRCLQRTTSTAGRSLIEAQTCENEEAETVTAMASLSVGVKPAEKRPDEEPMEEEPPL

[3] = Substrate activity at PYSOCA in human CMEC/D3 cells assessed as transporter-mediated drug uptake measured for 2 mins at 37degC in presence of decynium-22; assay type: ADME, cell-based
[4] = Substrate activity at PYSOCA in human CMEC/D3 cells assessed as transporter-mediated drug uptake clearance assessed per mg protein at 37degC; assay type: ADME, cell-based
Procedure, shortened: (§1)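 Uptake by hCMEC/D3 cells followed over time at 37 °C or 4 °C. Clearance was calculated from the initial linear slope, expressed per mg protein. Mean ± S.E., n = 4.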

[5] = Substrate activity at PYSOCA in human CMEC/D3 cells assessed as transporter-mediated drug uptake measured for 2 mins at 37degC in presence of memantine; assay type: ADME, cell-based
[6] = Substrate activity at PYSOCA in human CMEC/D3 cells assessed as transporter-mediated drug uptake clearance assessed per mg protein at 4degC measured up to 10 mins; assay type: ADME, cell-based; procedure, shortened: as §1
PYSOCA = assay: Substrate activity at PYSOCA in human CMEC/D3 cells assessed as Km for transporter-mediated drug uptake measured for 2 mins at 37degC; assay type: ADME, cell-based; conditions: hCMEC/D3 cells
Procedure, shortened: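 Uptake by hCMEC/D3 cells measured over a range of concentrations at 37 °C for 2 min. Km and Vmax were obtained by fitting to Eq. 1. Mean ± S.E., n = 4.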

[7] = Substrate activity at PYSOCA in human CMEC/D3 cells assessed as transporter-mediated drug uptake measured for 1 min at 37degC in presence of NH4Cl under intracellular acidification condition; assay type: ADME, cell-based
Procedure, shortened: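 hCMEC/D3 cells were pretreated in transport buffer with or without 30 mM NH4Cl. Uptake was then measured at 37 °C for 1 min with or without 30 mM NH4Cl (Control, Pre and Acute conditions). Mean ± S.E., n = 4.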

[8] = Blood brain barrier permeability in Wistar rat brain at 20 uM by LC-MS/MS analysis; assay type: ADME, tissue-based
Procedure, shortened: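 Right cerebral hemisphere of rat perfused with buffer containing test agent (20 µM) at 4.9 mL/min for 1 min.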

[9] = Substrate activity at PYSOCA in human CMEC/D3 cells assessed as transporter-mediated drug uptake measured for 2 mins at 37degC in presence of varenicline; assay type: ADME, cell-based
Histone deacetylase 2 = Histone deacetylase 2 (Homo sapiens, UniProt Q92769); assay: Inhibition of recombinant human C-terminal FLAG-tagged HDAC2 expressed in baculovirus infected Sf9 insect cells using HDAC substrate 3 measured after 30 mins by fluorescence assay
Histone deacetylase 2, sequence (Q92769 whole entry): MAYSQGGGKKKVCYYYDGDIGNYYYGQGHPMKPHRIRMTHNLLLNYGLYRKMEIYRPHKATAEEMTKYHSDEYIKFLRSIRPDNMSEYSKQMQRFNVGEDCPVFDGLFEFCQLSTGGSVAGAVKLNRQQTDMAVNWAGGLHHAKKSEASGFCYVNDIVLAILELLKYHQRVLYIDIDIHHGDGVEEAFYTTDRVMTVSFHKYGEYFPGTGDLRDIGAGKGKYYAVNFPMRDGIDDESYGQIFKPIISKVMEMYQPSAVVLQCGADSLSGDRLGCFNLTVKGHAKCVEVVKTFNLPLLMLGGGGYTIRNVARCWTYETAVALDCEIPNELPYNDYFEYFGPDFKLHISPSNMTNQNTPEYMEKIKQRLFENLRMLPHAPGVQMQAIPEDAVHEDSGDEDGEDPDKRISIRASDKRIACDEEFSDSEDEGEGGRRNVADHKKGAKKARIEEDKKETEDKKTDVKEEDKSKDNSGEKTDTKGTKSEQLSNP

[10] = Substrate activity at PYSOCA in human CMEC/D3 cells assessed as transporter-mediated drug uptake measured for 2 mins at 37degC in presence of pyrilamine; assay type: ADME, cell-based

COc1ccc(CN(CCN(C)C)c2ccc(C(=O)Nc3ccccc3N)cn2)cc1
inhibition [1]: 11% | inhibition [2]: < 10% | Activity [3]: Active | CL [4]: 107 µL/min | Activity [5]: Not Active | Activity [6]: Not Active | Km at 2 min (PYSOCA): 326 µM | Activity [7]: Active | pBBB [8]: 42.4 microL/min/g | Activity [9]: Not Active | IC50 (Histone deacetylase 2): 5.5 µM | Activity [10]: Not Active
